This note sets out measurements from ChEMBL document CHEMBL4330063, “New naphthopyran analogues of LY290181 as potential tumor vascular-disrupting agents” (Eur J Med Chem, 2019).

The subject of experiment [1] is Chorioallantoic membrane. The experiment is described as follows: Antiangiogenic activity in Leghorn chicken embryo chorioallantoic membrane assessed as reduction in blood vessel area at 10 nmol after 6 hrs by light microscopic analysis relative to control. The format is functional, tissue-based. On the set-up: scale not given: the % may be the effect or the level left. To be noted: Gallus gallus. The procedure, abridged:
(§1)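 The CAM assay was run with topical application into a silicon foil ring atop the CAM of fertilized chicken eggs. Area covered by blood vessels was quantified by fractal analysis relative to control.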

Experiment [2] concerns Chorioallantoic membrane. Nature of the experiment: Antiangiogenic activity in Leghorn chicken embryo chorioallantoic membrane assessed as induction of hemorrhages at 10 nmol after 24 hrs by light microscopic analysis. It counts as functional, tissue-based. Particulars: Gallus gallus. The procedure, abridged:
(§2)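 Fertilized chicken eggs, CAM assay. Compound was applied topically into a small silicon foil ring placed on the CAM. The membrane and its extraembryonal blood vessels were monitored over 24 h, with observations at 6 h and 24 h post application.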

Experiment [3] concerns Chorioallantoic membrane. Nature of the experiment: Antiangiogenic activity in Leghorn chicken embryo chorioallantoic membrane assessed as disruption of smaller blood vessels at 10 nmol after 24 hrs by light microscopic analysis. Particulars: Gallus gallus. It counts as functional, tissue-based. Put shortly: as §2
Experiment [4] has as its system A2780. Nature of the experiment: Antivascular activity against human A2780 cells xenografted in nude mouse assessed as tumor discoloration at 200 mg/kg administered on every other day and measured after 24 hrs. The format is functional, organism-based. To be noted: in the assay text read “administered as single dose” for “administered on every other day”. Put shortly: (§3)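 Mice bore A2780 tumor xenografts. Compound was formulated in tween80/ethanol (1:1) and injected as single doses. Tumors were inspected for discoloration as a sign of vascular disruption, and treated tumors were examined histologically for hemorrhage and necrosis.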

For experiment [5], the system named is Chorioallantoic membrane. The experiment is described as follows: Antiangiogenic activity in Leghorn chicken embryo chorioallantoic membrane assessed as effect on blood vessel length at 10 nmol after 6 hrs by light microscopic analysis. It counts as functional, tissue-based. To be noted: Gallus gallus. The procedure, abridged:
as §2

For experiment [6], the system named is Chorioallantoic membrane. Nature of the experiment: Antiangiogenic activity in Leghorn chicken embryo chorioallantoic membrane assessed as disruption of smaller blood vessels at 10 nmol after 6 hrs by light microscopic analysis. To be noted: Gallus gallus. It counts as functional, tissue-based. The procedure, abridged: as §2
Experiment [7] has as its system Chorioallantoic membrane. The experiment is described as follows: Antiangiogenic activity in Leghorn chicken embryo chorioallantoic membrane assessed as induction of hemorrhages at 10 nmol after 6 hrs by light microscopic analysis. It counts as functional, tissue-based. To be noted: Gallus gallus. The procedure, abridged: as §2
Experiment [8] concerns Chorioallantoic membrane. The experiment is described as follows: Antiangiogenic activity in Leghorn chicken embryo chorioallantoic membrane assessed as reduction in diameter of main blood vessel at 10 nmol after 24 hrs by light microscopic analysis. The format is functional, tissue-based. To be noted: Gallus gallus. Put shortly: as §2
In experiment [9] the test system is Chorioallantoic membrane. Nature of the experiment: Antiangiogenic activity in Leghorn chicken embryo chorioallantoic membrane assessed as disruption of smaller blood vessels at 5 nmol after 24 hrs by light microscopic analysis. To be noted: Gallus gallus. The format is functional, tissue-based. Put shortly: as §2
The subject of experiment [10] is Chorioallantoic membrane. The experiment is described as follows: Antiangiogenic activity in Leghorn chicken embryo chorioallantoic membrane assessed as induction of hemorrhages at 5 nmol after 24 hrs by light microscopic analysis. It counts as functional, tissue-based. Particulars: Gallus gallus. The procedure, abridged: as §2
Experiment [11] concerns A2780. The experiment is described as follows: Antivascular activity against human A2780 cells xenografted in nude mouse assessed as induction of necrosis at tumor core at 100 mg/kg […] and measured after 24 hrs by H and E staining based histopathological analysis. It counts as functional, organism-based. Put shortly:
as §3
For orientation: A xenograft is tissue or cells of one species grown in another, often human tumour cells in immunodeficient mice.

Experiment [12] has as its system Chorioallantoic membrane. The experiment is described as follows: Antiangiogenic activity in Leghorn chicken embryo chorioallantoic membrane assessed as induction of hemorrhages at 5 nmol after 6 hrs by light microscopic analysis. To be noted: Gallus gallus. The format is functional, tissue-based. Put shortly: as §2
A further experiment concerns A2780cis. Nature of the experiment: Antitumor activity against human A2780cis xenografted in nude mouse at 60 mg/kg, ip administered on day 0, 4, 11 and 16. The format is functional, organism-based.
For experiment [13], the system named is Chorioallantoic membrane. The experiment is described as follows: Antiangiogenic activity in Leghorn chicken embryo chorioallantoic membrane assessed as effect on blood vessel length at 5 nmol after 6 hrs by light microscopic analysis. The format is functional, tissue-based. To be noted: Gallus gallus. The procedure, abridged: as §2
Experiment [14] has as its system A2780. Nature of the experiment: Antivascular activity against human A2780 cells xenografted in nude mouse assessed as induction of hemorrhages at tumor core at 100 mg/kg administered on every other day and measured after 24 hrs by H and E staining based histopathological analysis. The format is functional, organism-based.
Experiment [15] has as its system Chorioallantoic membrane. The experiment is described as follows: Antiangiogenic activity in Leghorn chicken embryo chorioallantoic membrane assessed as reduction in diameter of main blood vessel at 5 nmol after 24 hrs by light microscopic analysis. It counts as functional, tissue-based. To be noted: Gallus gallus. The procedure, abridged: as §2
Experiment [16] concerns Chorioallantoic membrane. Nature of the experiment: Antiangiogenic activity in Leghorn chicken embryo chorioallantoic membrane assessed as disruption of smaller blood vessels at 5 nmol after 6 hrs by light microscopic analysis. The format is functional, tissue-based. To be noted: Gallus gallus. Put shortly: as §2
Experiment [17] deals with Chorioallantoic membrane. The experiment is described as follows: Antiangiogenic activity in Leghorn chicken embryo chorioallantoic membrane assessed as reduction in blood vessel area at 5 nmol after 6 hrs by light microscopic analysis relative to control. To be noted: Gallus gallus. It counts as functional, tissue-based. Also noted: scale not given: the % may be the effect or the level left. The procedure, abridged:
as §1

Molecules are shown by their SMILES. Active and inactive are the calls of the source. The calls are words filed in the database; no cut-off is given here.

As to `N#CC1=C(N)Oc2c(ccc3ccccc23)C1c1cccc([N+](=O)[O-])c1` (stereo not drawn), the Activity with Chorioallantoic membrane [1] was found to be 32%. The outcome in the experiment with Chorioallantoic membrane [2], in the experiment with Chorioallantoic membrane [3] and in the experiment with A2780 [4] was inactive. For the same molecule, the outcome in the experiment on Chorioallantoic membrane [5], with Chorioallantoic membrane [6], in the experiment with Chorioallantoic membrane [7] and with Chorioallantoic membrane [8] was Active.
`N#CC1=C(N)Oc2c(ccc3ccccc23)C1c1cc(F)cc(F)c1` (stereo not drawn): the outcome in the experiment with Chorioallantoic membrane [9] and in the experiment with Chorioallantoic membrane [10] was inactive. Further, the outcome in the experiment on A2780 [11], in the experiment on Chorioallantoic membrane [12], in the experiment with A2780cis, in the experiment with Chorioallantoic membrane [13], with A2780 [14] and with Chorioallantoic membrane [15] was Active. In the experiment on Chorioallantoic membrane [16], the result was Active. The Activity with Chorioallantoic membrane [17] stood at 59%.
